Source: ChEMBL document CHEMBL1135435, “Synthesis and pharmacological evaluation of 5-(4-biphenyl)-3-methyl-4-phenyl-1,2,4-triazole derivatives as a novel class of selective antagonists for the human vasopressin V(1A) receptor” (J Med Chem, 2002)

Experiments:
Vasopressin V2 receptor [1] = molecular target: Vasopressin V2 receptor (Rattus norvegicus, UniProt Q00788); assay: Binding affinity at Vasopressin V2 receptor, performed using [3H]AVP on rat kidney
Procedure, shortened: (§1)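 [3H]AVP binding on plasma membranes prepared from rat liver (V1A) or rat kidney (V2). Ki from four to six independent experiments in duplicate, mean ± SEM; selectivity expressed as V2/V1A Ki ratio.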

Vasopressin V2 receptor [2] = molecular target: Vasopressin V2 receptor (Homo sapiens, UniProt P30518); assay: Binding affinity at cloned human Vasopressin V2 receptor stably expressed in CHO cells, using [3H]AVP as radioligand; format: cell-based
Procedure, shortened: (§2)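 Membranes from CHO cells stably expressing cloned human receptor; [3H]AVP (0.5-1.0 nM) with graded test concentrations in 50 mM Tris-HCl pH 7.4, 10 mM MgCl2, 0.1% BSA, 60 min at 25 °C. Stopped with ice-cold Tris buffer, rapid GF/B filtration, scintillation counting. Nonspecific binding with 1 μM unlabeled AVP. Ki = IC50/(1+[L]/Kd); Kd from Scatchard: 0.39 nM (V1A), 1.21 nM (V2).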

Vasopressin V1a receptor [3] = molecular target: Vasopressin V1a receptor (Homo sapiens, UniProt P37288); assay: Binding affinity at cloned human Vasopressin V1a receptor stably expressed in CHO cells, using [3H]AVP as radioligand; format: cell-based
Procedure, shortened: as §2, with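 “AVP.” for “AVP. Ki = IC50/(1+[L]/Kd); Kd from Scatchard: 0.39 nM (V1A), 1.21 nM (V2).”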

[4] = Selectivity ratio of affinity at human Vasopressin V2 receptor to that of human Vasopressin V1a receptor.
Procedure, shortened: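 Ratio of hV2 Ki to hV1A Ki, each from [3H]AVP displacement on membranes of CHO cells stably expressing the cloned human receptor (60 min, 25 °C, filtration read-out; Ki via Cheng–Prusoff using Scatchard Kd).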

[5] = molecular target: Vasopressin V2 receptor (Rattus norvegicus) (UniProt Q00788); assay: Selectivity ratio (Ki) of affinity at rat Vasopressin V2 receptor to that of rat Vasopressin V1a receptor; procedure, shortened: as §1
Vasopressin V1a receptor [6] = molecular target: Vasopressin V1a receptor (Rattus norvegicus, UniProt P30560); assay: Binding affinity at Vasopressin V1a receptor, performed using [3H]AVP on rat liver; procedure, shortened: as §1
Chain of Vasopressin V1a receptor (Rattus norvegicus, UniProt P30560) (P30560 whole entry): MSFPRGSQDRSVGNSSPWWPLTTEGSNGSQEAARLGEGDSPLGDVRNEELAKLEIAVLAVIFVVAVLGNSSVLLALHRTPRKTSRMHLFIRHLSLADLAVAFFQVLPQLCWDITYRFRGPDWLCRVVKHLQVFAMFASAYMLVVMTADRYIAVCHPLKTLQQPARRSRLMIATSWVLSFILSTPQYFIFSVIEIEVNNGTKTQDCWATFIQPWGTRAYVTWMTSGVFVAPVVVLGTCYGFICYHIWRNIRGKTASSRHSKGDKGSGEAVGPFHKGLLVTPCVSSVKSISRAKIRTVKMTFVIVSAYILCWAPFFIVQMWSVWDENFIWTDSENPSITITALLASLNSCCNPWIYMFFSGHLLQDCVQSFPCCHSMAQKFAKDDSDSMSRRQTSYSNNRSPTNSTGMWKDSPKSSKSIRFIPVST

Chain of Vasopressin V2 receptor (Rattus norvegicus, UniProt Q00788) (Q00788 whole entry): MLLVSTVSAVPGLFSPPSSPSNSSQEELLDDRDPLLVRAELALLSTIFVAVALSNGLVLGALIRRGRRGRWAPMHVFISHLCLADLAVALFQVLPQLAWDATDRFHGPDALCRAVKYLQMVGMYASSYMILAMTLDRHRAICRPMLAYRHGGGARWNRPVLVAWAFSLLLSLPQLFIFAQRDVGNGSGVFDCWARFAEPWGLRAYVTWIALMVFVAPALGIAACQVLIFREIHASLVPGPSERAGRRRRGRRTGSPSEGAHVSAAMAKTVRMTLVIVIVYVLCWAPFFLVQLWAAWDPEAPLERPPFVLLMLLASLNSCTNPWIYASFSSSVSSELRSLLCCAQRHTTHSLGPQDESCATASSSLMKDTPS
Chain of Vasopressin V2 receptor (Rattus norvegicus) (Q00788 whole entry): as above
Chain of Vasopressin V2 receptor (Homo sapiens, UniProt P30518) (P30518 whole entry): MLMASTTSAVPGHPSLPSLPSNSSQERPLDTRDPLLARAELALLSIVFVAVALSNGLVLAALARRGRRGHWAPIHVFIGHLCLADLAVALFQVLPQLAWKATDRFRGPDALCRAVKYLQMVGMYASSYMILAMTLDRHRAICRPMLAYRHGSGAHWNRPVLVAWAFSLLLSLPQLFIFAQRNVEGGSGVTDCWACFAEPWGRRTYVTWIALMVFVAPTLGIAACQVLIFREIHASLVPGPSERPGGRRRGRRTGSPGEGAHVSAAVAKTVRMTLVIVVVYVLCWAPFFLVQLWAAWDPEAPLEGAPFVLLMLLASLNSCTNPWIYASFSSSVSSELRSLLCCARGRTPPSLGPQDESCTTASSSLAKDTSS
Chain of Vasopressin V1a receptor (Homo sapiens, UniProt P37288) (P37288 whole entry): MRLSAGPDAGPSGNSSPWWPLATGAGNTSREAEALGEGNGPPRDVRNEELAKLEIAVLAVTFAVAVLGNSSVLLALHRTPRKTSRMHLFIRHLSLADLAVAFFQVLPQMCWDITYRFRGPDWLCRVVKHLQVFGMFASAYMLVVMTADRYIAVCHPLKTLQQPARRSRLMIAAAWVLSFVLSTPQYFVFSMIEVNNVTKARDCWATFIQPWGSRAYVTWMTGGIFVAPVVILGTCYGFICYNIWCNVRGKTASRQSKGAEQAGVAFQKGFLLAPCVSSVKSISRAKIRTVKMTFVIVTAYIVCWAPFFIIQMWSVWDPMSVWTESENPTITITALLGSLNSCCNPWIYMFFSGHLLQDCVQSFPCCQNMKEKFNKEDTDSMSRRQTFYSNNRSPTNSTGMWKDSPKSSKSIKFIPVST

Structure (SMILES)	Ki (Vasopressin V2 receptor [1]) [nM]	Ki (Vasopressin V2 receptor [2]) [nM]	Ki (Vasopressin V1a receptor [3]) [nM]	Ratio [4]	Ratio [5]	Ki (Vasopressin V1a receptor [6]) [nM]
COc1ccc(S(=O)(=O)N2c3ccc(Cl)cc3[C@](O)(c3ccccc3Cl)[C@@H]2C(=O)N2CCC[C@H]2C(N)=O)cc1OC [RELCOVAPTAN]	285	178				
Cc1nnc(-c2ccc(-c3ccccc3)cc2)n1-c1ccccc1OCCCCCCCCN1CCN(C)CC1		8890	13.2	670		
Cc1cccc(OCCCCCCN2CCN(C)CC2)c1-n1c(C)nnc1-c1ccc(-c2ccccc2)cc1	11700	14400	1.46	9900	110	102
COc1ccccc1-n1c(C)nnc1-c1ccc(-c2ccccc2)cc1		2460	120	21		
Cc1nnc(-c2ccc(-c3ccccc3)cc2)n1-c1ccccc1OCCCCCCn1ccnc1		11100	9.06	1200		
Cc1nnc(-c2ccc(-c3ccccc3)cc2)n1-c1ccccc1OCCCC1CCNCC1		7370	7.84	940		
Cc1nnc(-c2ccc(-c3ccccc3)cc2)n1-c1ccccc1OCCCCCCCCCCN1CCN(C)CC1		14300	39.4	360		
Cc1nnc(-c2ccc(-c3ccccc3)cc2)n1-c1ccccc1OCCCCCCN1CCC(N2CCCCC2)CC1	1010	979	1.05	930	100	9.69
Cc1cccc(OCc2ccc(C(=O)N3CCN(C)CC3)cc2)c1-n1c(C)nnc1-c1ccc(-c2ccccc2)cc1		8520	8.09	1100		
Cc1nnc(-c2ccc(-c3ccccc3)cc2)n1-c1ccccc1OCCCCN1CCN(C)CC1		10200	29.1	360		
Cc1nnc(-c2ccc(-c3ccccc3)cc2)n1-c1ccccc1OCCCCC1CCNCC1		4430	2.12	2100		
Cc1nnc(-c2ccc(-c3ccccc3)cc2)n1-c1ccccc1OCCC1CCNCC1		8170	55.5	150		
CC(=O)NCCCOc1ccc(C(=O)N2CCC(N3C(=O)CCc4ccccc43)CC2)cc1	> 10000	> 10000	> 10000		> 430	
CN(C)C1CCN(C(=O)/C=C2/c3ccccc3N(C(=O)c3ccc(NC(=O)c4ccccc4-c4ccccc4)cc3)CCC2(F)F)CC1	0.77	1.19	0.62	1.9	4.8	0.16
Cc1nnc(-c2ccc(-c3ccccc3)cc2)n1-c1ccc(OCCCCCCN2CCN(C)CC2)cc1			> 10000			
Cc1nnc(-c2ccc(-c3ccccc3)cc2)n1-c1ccccc1OCCCCCCN1CCN(C)CC1	1240	1780	1.04	1700	72	17.3
Cc1nnc(-c2ccc(-c3ccccc3)cc2)n1-c1ccccc1OCCCCCCN1CCCCC1		6930	13.9	500		
Cc1nnc(-c2ccc(-c3ccccc3)cc2)n1-c1cccc(OCCCCCCN2CCN(C)CC2)c1			214			
Cc1nnc(-c2ccc(-c3ccccc3)cc2)n1-c1ccccc1OCCCN1CCN(C)CC1		10200	38.3	270		
Cc1nnc(-c2ccc(-c3ccccc3)cc2)n1-c1ccccc1OCCCCCC(=O)N1CCN(C)CC1		6650	9.16	730		
Cc1nnc(-c2ccc(-c3ccccc3)cc2)n1-c1ccccc1OCc1ccc(C(=O)N2CCN(C)CC2)cc1	364	585	3.03	190	5.8	62.7
Cc1nnc(-c2ccc(-c3ccccc3)cc2)n1-c1ccccc1OCCCCCCCN1CCN(C)CC1		2470	4.5	550		
Cc1cccc(OCc2ccc(C(=O)N3CCC(N4CCCCC4)CC3)cc2)c1-n1c(C)nnc1-c1ccc(-c2ccccc2)cc1	1840	1920	1.01	1900	57	32.4
Cc1nnc(-c2ccc(-c3ccccc3)cc2)n1-c1ccccc1OCCCCCN1CCN(C)CC1		4850	4.09	1200		
